Screening data (PubChem)
In the library only some 2.2% were active in any assay of this set; here they are far more common.
FLuc stim CS: firefly luciferase counter-screen for stimulation assays; ATPlite luciferase biochemical, luminescence, 10 min; 0 = ATP-free wells, 1 = DMSO control; activation factor at 10 µM; 200,000 tested, under 10 active;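 active = luciferase activation factor, scaled between plate controls, of at least 2 with compound at 10 µM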
Target sequence (P08659 whole entry, looked up): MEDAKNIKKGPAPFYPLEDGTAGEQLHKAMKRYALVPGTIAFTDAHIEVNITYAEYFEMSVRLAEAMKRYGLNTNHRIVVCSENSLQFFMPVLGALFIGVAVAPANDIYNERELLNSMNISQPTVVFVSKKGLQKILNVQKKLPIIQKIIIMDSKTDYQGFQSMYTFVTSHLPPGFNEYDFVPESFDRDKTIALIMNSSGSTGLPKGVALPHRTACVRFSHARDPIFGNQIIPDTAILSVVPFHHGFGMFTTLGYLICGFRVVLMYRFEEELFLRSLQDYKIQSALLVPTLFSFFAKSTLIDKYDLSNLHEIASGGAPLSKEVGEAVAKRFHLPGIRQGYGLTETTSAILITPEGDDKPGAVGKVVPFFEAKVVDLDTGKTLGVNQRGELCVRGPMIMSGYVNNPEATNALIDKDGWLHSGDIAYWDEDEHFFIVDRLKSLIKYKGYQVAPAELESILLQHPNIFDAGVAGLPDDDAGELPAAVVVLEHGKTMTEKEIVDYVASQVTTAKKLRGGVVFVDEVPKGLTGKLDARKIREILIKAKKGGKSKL
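System: cell-free luciferase reagent; medium: PBS as buffer for the ATP substrate; doses: test compounds dosed from 2 mM stocks in 100% DMSO; incubation: 10 min, room temperature; measured by: luminescence from luciferase reaction; read-out: luciferase activation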
FLuc inh counter: counter-screen for luciferase assay inhibitors: firefly luciferase inhibition; inhibition, % at 10 µM; P08659; ATPLite firefly luciferase biochemical luminescence, 10 min; 200,000 tested, 1.5% active;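 active = inhibition above about 50% when tested at 10 µM, limit read from the data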
HSP90 inh: blocks HSP90-mediated luciferase refolding in reticulocyte lysate; Rabbit reticulocyte lysate, luciferase refolding luminescence, 3 h; inhibition, % at 5.6 µM; 290,000 tested, 0.91% active;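 active = inhibition above the screen-wide mean plus 3 SD, computed separately per campaign, cut at about 16% in these data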;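 also: 0% = DMSO wells and 100% = 60 µM geldanamycin wells; inhibitors lower the luminescence because luciferase stays unfolded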
C8 TRAIL sens: caspase-8 TRAIL sensitization; NB7+C8 cells + TRAIL, ATPlite viability luminescence; AID 624354; 360,000 tested, 1% active; inhibition (viability loss, TRAIL sensitization), % at 10 µM;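 active = compounds causing at least 50% loss of cell viability in the single-dose screen, relative to plate controls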
PPC-1+TRAIL kill: PPC-1 cancer cell killing with TRAIL present; cell killing (% activity), % at 4 µM or 5 µM; 220,000 tested, 0.41% active; PPC-1 cells + TRAIL, ATPLite viability luminescence; AID 1443;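 active = cell killing above 50% in the first pass at 4 µM, then a duplicate retest at 5 µM averaging 50% or more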;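 also: plate controls were cells with TRAIL plus DMSO for no effect and medium-only wells lacking cells for full effect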
STAT3 blocker: inhibitors of IL-6 induced STAT3 signaling. U3A cells, IL-6 STAT3-luciferase reporter, luminescence; host cell line lacks STAT1. inhibition, % at 5.5 µM. 190,000 tested, 0.89% active;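 active = inhibition above the mean inhibition across all screened compounds plus 3 SD, cut at about 44% in these data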;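 also: 0% = DMSO only wells and 100% = 100 µM nifuroxazide control wells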
The depositor's hits bear a star; ! = not active in a repeat.

Cc1ccc(NC(=O)CNC(=O)c2ccc3c(c2)OCO3)nc1 was read as HSP90 inh 0.9 and C8 TRAIL sens -7.3.
Screening CCC(=O)c1ccc(OCC(=O)N2CCN(S(=O)(=O)c3ccc(Cl)s3)CC2)cc1 returned C8 TRAIL sens 5.4.
`CCN1CCN(CC(=O)N2N=C(c3cccs3)CC2c2ccc(OC)c(OC)c2)C(=O)C1=O` (configuration not stated) gave FLuc stim CS 1.1, FLuc inh counter -7.0, HSP90 inh -2.6, C8 TRAIL sens 21.1, PPC-1+TRAIL kill 30.8 and STAT3 blocker 10.0.
C=CCN=c1scc(-c2ccccc2)n1/N=C/c1ccccn1 was read as FLuc stim CS 0.6, FLuc inh counter 44.7, HSP90 inh 3.9, C8 TRAIL sens 53.3*!, PPC-1+TRAIL kill 30.0 and STAT3 blocker 24.8.
`CCOC(=O)[C@]12Cc3c(cc(OC)c(OC)c3OC)[C@H]1N(C1CCCCC1)C(=O)c1cc(OC)ccc12` gave C8 TRAIL sens 66.7*.
O=C(NCc1ccccc1Br)c1cccc2c1C(=O)c1ccc(-c3ccc(OC(F)(F)F)cc3)cc1S2(=O)=O was read as C8 TRAIL sens 53.9*.
`O=C(Nc1ccc(F)cc1)c1csc(Cc2ccccc2)n1` gave FLuc stim CS 0.5, FLuc inh counter 52.7*, HSP90 inh 0.9, C8 TRAIL sens 8.2, PPC-1+TRAIL kill 13.2 and STAT3 blocker 4.9.
O=C(NCCN1CCC(n2c(=O)[nH]c3ccccc32)CC1)c1cccc(Cl)c1 was read as C8 TRAIL sens 9.1.
Screening O=NN(C(=O)NCc1cccnc1)C1CCCCC1 returned C8 TRAIL sens -3.4.
For CN(C)c1ccc(/C=N/NC(=O)c2ccco2)cc1 the results were FLuc stim CS 0.2, FLuc inh counter 84.4*, HSP90 inh 5.4, C8 TRAIL sens 66.1*, PPC-1+TRAIL kill 41.0 and STAT3 blocker 9.0.
For CC(=O)Nc1ccc(N=Cc2c(O)c(C(=O)Nc3ccccc3)cc3ccccc23)cc1 the results were FLuc stim CS 0.1, FLuc inh counter 94.9*, HSP90 inh 2.0, PPC-1+TRAIL kill -0.9 and STAT3 blocker -45.8.
`N#C/C(=N\Nc1ccccc1[N+](=O)[O-])C(=N)N1CCCCC1` gave FLuc stim CS 0.2, FLuc inh counter 82.2*, HSP90 inh 7.4, C8 TRAIL sens 43.6, PPC-1+TRAIL kill 36.6 and STAT3 blocker 18.5.
For Cc1ccc(-n2c(C)cc(C(=O)COC(=O)C3=NNC(=O)CC3)c2C)cc1 the results were FLuc stim CS 0.9, FLuc inh counter 8.4, HSP90 inh 0.9, C8 TRAIL sens 2.0, PPC-1+TRAIL kill -35.6 and STAT3 blocker 8.7.
Cc1cc(=O)[nH]c(SCC(=O)N2CCN(C(=O)c3ccco3)CC2)n1 was read as C8 TRAIL sens -16.4.
For CCOc1cccc2sc(N(CCCN(C)C)C(=O)c3ccc(S(=O)(=O)N4CCc5ccccc5C4)cc3)nc12 the results were HSP90 inh 4.2 and C8 TRAIL sens 68.3*.
`COc1ccc(/C=C/C(=O)NC(=S)Nc2ccccn2)cc1` gave HSP90 inh -1.4 and C8 TRAIL sens 50.8*.
COc1cc2sc3ccc(-c4ccc(CN5CCOCC5)cc4)cc3c(=O)c2cc1OC was read as C8 TRAIL sens 52.9*.
Screening O=c1oc2ccccc2cc1-c1nc(-c2ccccc2)no1 returned FLuc stim CS 0.3, FLuc inh counter 74.8*, HSP90 inh 0.6, C8 TRAIL sens 8.4, PPC-1+TRAIL kill 24.2 and STAT3 blocker 41.3.
CC1=CN2C(=N)/C(=C/c3ccco3)C(=O)N=C2S1 was read as FLuc stim CS 0.1, FLuc inh counter 91.7*, HSP90 inh -3.7, C8 TRAIL sens 57.8*, PPC-1+TRAIL kill 45.2 and STAT3 blocker -20.4.
CN(C)c1ccc(NC(=O)c2sc(SCC(=O)Nc3nccs3)nc2N)cc1 was read as FLuc stim CS 0.5, FLuc inh counter 54.7*, HSP90 inh -2.1, C8 TRAIL sens 23.0, PPC-1+TRAIL kill 22.7 and STAT3 blocker -1.8.
`O=S(=O)(Nc1ccc(C(O)(C(F)(F)F)C(F)(F)F)cc1)c1cccc2cccnc12` gave C8 TRAIL sens 16.7.
Screening Cn1c(CNC(=O)CCNC(=O)c2cccc(F)c2)cc(=O)n(C)c1=O returned HSP90 inh 0.8 and C8 TRAIL sens -7.5.
Screening CC(=O)N[C@@H](Cc1c[nH]c2ccccc12)C(=O)OCC(=O)Nc1cc(C)on1 returned C8 TRAIL sens -7.0.
For CN(C)S(=O)(=O)c1ccc(NC(=O)CSc2nnc(-c3ccco3)n2N)cc1 the results were C8 TRAIL sens -11.4.
`COc1ccc(-c2cn3nc(C)c(C)nc3n2)cc1OC` gave C8 TRAIL sens -6.9.
Screening COC(=O)c1ccc(NC(=S)Nc2ccccn2)cc1 returned FLuc stim CS 0.9, FLuc inh counter 10.3, HSP90 inh 2.0, C8 TRAIL sens 12.0, PPC-1+TRAIL kill -17.2 and STAT3 blocker 10.2.
`O=C(CC1(O)C(=O)N(Cc2cccc3ccccc23)c2ccccc21)c1cccnc1` (configuration not stated) gave FLuc stim CS 0.3, FLuc inh counter 68.8*, HSP90 inh -0.3, C8 TRAIL sens 20.7, PPC-1+TRAIL kill 1.5 and STAT3 blocker -4.0.
`COC(=O)Cc1c(C)nc2nc(-c3ccc(Cl)cc3)[nH]n2c1=O` gave FLuc stim CS 0.4, FLuc inh counter 57.8*, HSP90 inh 1.4, C8 TRAIL sens 29.9, PPC-1+TRAIL kill 37.2 and STAT3 blocker 1.1.
Screening O=C(NC(=S)Nc1ccccc1)c1ccc(-c2ccccc2)cc1 returned FLuc stim CS 0.9, FLuc inh counter 9.0, HSP90 inh 2.2, C8 TRAIL sens -9.7, PPC-1+TRAIL kill 53.6* and STAT3 blocker 4.1.
For Cn1c(/C=N/c2nc3ccccc3[nH]2)nc2ccccc21 the results were FLuc stim CS 1, FLuc inh counter -2.3, HSP90 inh 1.9, C8 TRAIL sens 12.0, PPC-1+TRAIL kill 19.4 and STAT3 blocker -9.6.
Screening CC(=O)N1c2ccc(S(=O)(=O)NCCC(=O)Nc3ncccc3C)cc2CC1C (configuration not stated) returned HSP90 inh -5.2 and C8 TRAIL sens -3.6.
Screening O=C(CN1C(=O)NC2(CCCCCC2)C1=O)Nc1ccc(Br)cc1Br returned C8 TRAIL sens -8.6.
CC(=O)Oc1ccc(C(=O)Nc2ccc(C3(C#N)CCCC3)cc2)cc1 was read as HSP90 inh -2.6 and C8 TRAIL sens 49.1.
